Reference: ChEMBL document CHEMBL2396513, “Falcipain-2 inhibition by suramin and suramin analogues” (Bioorg Med Chem, 2013)
Activity calls are given as the source filed them. No cut-off for these calls is given here.

What was measured:
[1] = Inhibition of Plasmodium falciparum falcipain-2 peptidolytic activity using Z-Phe-Arg-AMC as substrate measured over 30 mins by spectrofluorimetric analysis
How it was run: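 Recombinant falcipain-2 at 20 nM in 100 mM sodium acetate, 10 mM DTT, 10% glycerol, pH 5.5, with 50 µM Z-Phe-Arg-AMC and varying inhibitor concentrations. AMC release followed continuously (ex 355/em 460 nm) over 30 min at 23 ± 2 °C. IC50 from percent activity versus inhibitor concentration fitted to four-parameter logistic; at least three independent experiments.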

[2] = tested on: Plasmodium falciparum; assay: Binding affinity to Plasmodium falciparum falcipain-2 at 1:1 compound to protein molar ratio by isothermal titration assay
How it was run: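 Recombinant mature falcipain-2 domain (241 aa, E. coli-expressed, Ni-column purified, refolded), 5 µM in 100 mM sodium acetate pH 5.5, 5% glycerol, 10 mM DTT; suramin added stepwise from stock in same buffer. Intrinsic tryptophan fluorescence read at ex 295/em 340 nm; maximum dilution 10%, with fluorescence and protein concentration corrected. Stoichiometry taken from inflection of first-derivative titration curve.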

[3] = tested on: Plasmodium falciparum; assay: Inhibition of Plasmodium falciparum falcipain-2 hemoglobinase activity at 200 nM after 90 mins by Coomassie Blue R-250 staining-based densitometric analysis
How it was run: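 Human hemoglobin 0.1 mg/ml digested by 20 nM recombinant falcipain-2 in 100 mM sodium acetate, 10 mM DTT, 10% glycerol, pH 5.5, with or without compound, 37 °C for 90 min. Quenched with denaturing SDS sample buffer, products run on 15% SDS-PAGE, Coomassie-stained, and remaining hemoglobin quantified by densitometry.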

SMILES	IC50 [1] [nM]	Activity [2]	inhibition [3]
CCc1ccc(C(=O)Nc2ccc(S(=O)(=O)O)c3cc(S(=O)(=O)O)cc(S(=O)(=O)O)c23)cc1NC(=O)c1cccc(NC(=O)Nc2cccc(C(=O)Nc3cc(C(=O)Nc4ccc(S(=O)(=O)O)c5cc(S(=O)(=O)O)cc(S(=O)(=O)O)c45)ccc3CC)c2)c1	80		
CC(C)c1ccc(C(=O)Nc2ccc(S(=O)(=O)O)c3cc(S(=O)(=O)O)cc(S(=O)(=O)O)c23)cc1NC(=O)c1cccc(NC(=O)Nc2cccc(C(=O)Nc3cc(C(=O)Nc4ccc(S(=O)(=O)O)c5cc(S(=O)(=O)O)cc(S(=O)(=O)O)c45)ccc3C(C)C)c2)c1	111		
COCc1ccc(C(=O)Nc2ccc(S(=O)(=O)O)c3cc(S(=O)(=O)O)cc(S(=O)(=O)O)c23)cc1NC(=O)c1cccc(NC(=O)Nc2cccc(C(=O)Nc3cc(C(=O)Nc4ccc(S(=O)(=O)O)c5cc(S(=O)(=O)O)cc(S(=O)(=O)O)c45)ccc3COC)c2)c1	60		
CC1=CCC(C(=O)/N=C2\CC=C(S(=O)(=O)O)c3cc(S(=O)(=O)O)cc(S(=O)(=O)O)c32)=C/C1=N/C(=O)C1=CC=C/C(=N\C(=O)/N=C2\C=CC=C(C(=O)/N=C3/CC(C(=O)/N=C4\CC=C(S(=O)(=O)O)c5cc(S(=O)(=O)O)cc(S(=O)(=O)O)c54)=CC=C3C)C2)C1	95	Active	Active
O=C(Nc1cccc(C(=O)Nc2cc(C(=O)Nc3ccc(S(=O)(=O)O)c4cc(S(=O)(=O)O)cc(S(=O)(=O)O)c34)ccc2-c2ccccc2)c1)Nc1cccc(C(=O)Nc2cc(C(=O)Nc3ccc(S(=O)(=O)O)c4cc(S(=O)(=O)O)cc(S(=O)(=O)O)c34)ccc2-c2ccccc2)c1	62		

Now from value to compound:

IC50 [1] [nM]	Activity [2]	inhibition [3]	SMILES
36			O=C(Nc1cccc(C(=O)Nc2cccc(C(=O)Nc3ccc(S(=O)(=O)O)c4cc(S(=O)(=O)O)cc(S(=O)(=O)O)c34)c2)c1)Nc1cccc(C(=O)Nc2cccc(C(=O)Nc3ccc(S(=O)(=O)O)c4cc(S(=O)(=O)O)cc(S(=O)(=O)O)c34)c2)c1
98			O=C(Nc1cccc(C(=O)Nc2ccc(S(=O)(=O)O)cc2S(=O)(=O)O)c1)Nc1cccc(C(=O)Nc2ccc(S(=O)(=O)O)cc2S(=O)(=O)O)c1
167			O=C(Nc1cccc(C(=O)Nc2ccc(S(=O)(=O)O)c3cc(S(=O)(=O)O)cc(S(=O)(=O)O)c23)c1)Nc1cccc(C(=O)Nc2ccc(S(=O)(=O)O)c3cc(S(=O)(=O)O)cc(S(=O)(=O)O)c23)c1
78			O=C(Nc1cccc(C(=O)Nc2cc(C(=O)Nc3ccc(S(=O)(=O)O)c4cc(S(=O)(=O)O)cc(S(=O)(=O)O)c34)ccc2Cl)c1)Nc1cccc(C(=O)Nc2cc(C(=O)Nc3ccc(S(=O)(=O)O)c4cc(S(=O)(=O)O)cc(S(=O)(=O)O)c34)ccc2Cl)c1
42			O=C(Nc1cccc(C(=O)Nc2cc(C(=O)Nc3ccc(S(=O)(=O)O)c4cc(S(=O)(=O)O)cc(S(=O)(=O)O)c34)ccc2F)c1)Nc1cccc(C(=O)Nc2cc(C(=O)Nc3ccc(S(=O)(=O)O)c4cc(S(=O)(=O)O)cc(S(=O)(=O)O)c34)ccc2F)c1
67			COc1ccc(C(=O)Nc2ccc(S(=O)(=O)O)c3cc(S(=O)(=O)O)cc(S(=O)(=O)O)c23)cc1NC(=O)c1cccc(NC(=O)Nc2cccc(C(=O)Nc3cc(C(=O)Nc4ccc(S(=O)(=O)O)c5cc(S(=O)(=O)O)cc(S(=O)(=O)O)c45)ccc3OC)c2)c1
